The record followed here is ChEMBL document CHEMBL4177600, “Identification of novel PI3K inhibitors through a scaffold hopping strategy” (Bioorg Med Chem Lett, 2017).

Series [1] deals with Focal adhesion kinase 1 (Homo sapiens) (UniProt Q05397). Nature of the series: Inhibition of human FAK at 1 uM relative to control. Put shortly:
(§1)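 Kinase panel of 24 enzymes, each tested at 1 µM; percent inhibition reported as the average of two independent data points.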

The target in series [2] is Mast/stem cell growth factor receptor Kit (Homo sapiens) (UniProt P10721). Nature of the series: Inhibition of recombinant human N-terminal GST/His6-tagged KIT (T544 to V976 residues) expressed in Sf9 insect cells at 1 uM using TRK-C-derived peptide as substrate by filter binding method relative to control. Put shortly: as §1
Series [3] addresses Serine/threonine-protein kinase PAK 1 (Homo sapiens) (UniProt Q13153). Nature of the series: Inhibition of recombinant human N-terminal GST/His6-tagged PAK1 (M1 to H545 residues) expressed in Sf9 insect cells at 1 uM using tetra(LRRWSLG) as substrate by filter binding method relative to control. Put shortly: (§2)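 Single-point screen at 1 µM in a 24-kinase panel run externally; each value is the average of two independent data points. The detailed assay conditions are given only on the provider's site.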

Series [4] deals with Platelet-derived growth factor receptor alpha (Homo sapiens) (UniProt P16234). Nature of the series: Inhibition of recombinant human N-terminal GST/His6-tagged PDGFRalpha (Q551 to L1089 residues) expressed in Sf9 insect cells at 1 uM using TRK-C-derived peptide as substrate by filter binding method relative to control. Put shortly: as §2
Series [5] has as its target T1, 3-phosphoinositide-dependent protein kinase 1 (Homo sapiens) (UniProt O15530).
T1 sequence (whole entry): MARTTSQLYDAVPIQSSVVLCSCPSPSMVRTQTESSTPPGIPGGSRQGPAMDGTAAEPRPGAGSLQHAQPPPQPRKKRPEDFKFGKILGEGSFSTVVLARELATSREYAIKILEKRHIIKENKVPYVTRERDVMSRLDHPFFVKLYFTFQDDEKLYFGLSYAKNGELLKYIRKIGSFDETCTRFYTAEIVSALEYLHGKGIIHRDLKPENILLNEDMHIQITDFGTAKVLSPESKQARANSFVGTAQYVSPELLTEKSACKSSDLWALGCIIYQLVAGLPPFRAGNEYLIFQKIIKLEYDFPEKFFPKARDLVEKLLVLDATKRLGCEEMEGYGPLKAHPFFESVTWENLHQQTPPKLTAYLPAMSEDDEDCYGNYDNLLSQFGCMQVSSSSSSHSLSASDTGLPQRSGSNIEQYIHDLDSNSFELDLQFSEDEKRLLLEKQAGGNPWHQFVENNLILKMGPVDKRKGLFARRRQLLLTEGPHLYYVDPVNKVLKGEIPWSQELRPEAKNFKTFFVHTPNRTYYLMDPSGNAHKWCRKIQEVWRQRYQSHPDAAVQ
Nature of the series: Inhibition of recombinant human N-terminal His6-tagged PDK1 (M1 to M460 residues) expressed in Sf9 insect cells at 1 uM using LRRWSLG as substrate by filter binding method relative to control. Put shortly:
as §2

Series [6] addresses T2, Serine/threonine-protein kinase Sgk1 (Homo sapiens) (UniProt O00141).
T2 sequence (whole entry): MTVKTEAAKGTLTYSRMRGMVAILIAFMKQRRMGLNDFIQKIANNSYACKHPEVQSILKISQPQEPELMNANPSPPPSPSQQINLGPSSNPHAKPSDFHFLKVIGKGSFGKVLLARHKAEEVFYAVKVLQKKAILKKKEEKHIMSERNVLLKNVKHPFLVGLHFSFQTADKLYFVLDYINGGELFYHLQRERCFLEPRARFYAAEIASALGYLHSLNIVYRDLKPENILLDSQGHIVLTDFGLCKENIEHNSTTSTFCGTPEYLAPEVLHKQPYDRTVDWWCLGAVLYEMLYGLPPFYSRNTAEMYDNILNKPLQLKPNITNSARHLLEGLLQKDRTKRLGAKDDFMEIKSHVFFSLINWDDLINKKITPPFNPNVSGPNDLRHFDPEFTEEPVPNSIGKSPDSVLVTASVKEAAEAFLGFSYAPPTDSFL
Nature of the series: Inhibition of recombinant human N-terminal GST-tagged SGK1 (M1 to L431 residues) expressed in baculovirus infected Sf9 cells at 1 uM using GSK3-derived peptide as substrate by filter binding method relative to control. Put shortly:
as §1

A short description of series [7]: Stability in mouse liver microsomes assessed as parent compound remaining at 0.5 uM after 30 mins by LC-MS/MS analysis. The format is ADME, microsome. Particulars: read-out: Stability. The essentials:
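Single time-point stability assay: 0.5 µM compound, 0.5 mg/ml human or mouse liver microsomes in 0.1 M potassium phosphate pH 7.4, with NADPH-regenerating system, 30 min at 37 °C with shaking. Reaction quenched with acetonitrile/0.1% formic acid and centrifuged; supernatant analysed by LC-MS/MS. Reported as percent remaining; duplicates.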

A further series concerns the target CYP3A4 (Homo sapiens, UniProt P08684). Nature of the series: Inhibition of CYP3A4 (unknown origin) at 10 uM relative to control. Type of series: ADME. Put shortly:
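CYP1A2, 2C9, 2C19, 2D6 and 3A4 inhibition measured at 10 µM test compound in duplicate; percent inhibition reported.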

In series [8] the target is Voltage-gated inwardly rectifying potassium channel KCNH2 (Homo sapiens, UniProt Q12809). Nature of the series: Inhibition of human ERG by Tracer Red dye based fluorescence polarization assay. The essentials:
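hERG binding measured with Predictor hERG kit per kit instructions, read by fluorescence polarization.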
For orientation: Fluorescence polarisation rises when a labelled molecule tumbles more slowly, as on binding a larger partner.

The nature of series [9]: Half-life in BALB-C mouse at 5 mg/kg, iv by LC-MS/MS analysis. To be noted: in vivo. Type of series: ADME, organism-based. The essentials: (§3)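 BALB-C mice dosed IV (10% NMP/50% PEG300/40% saline) or PO (10% NMP/90% PEG300). Plasma sampled at 6 (IV) or 8 (PO) time points; compound measured by LC/MS/MS. Parameters from bicompartmental model fit; each value is the mean of 3 independent samples.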

Series [10] in a line: Volume of distribution in BALB-C mouse at 5 mg/kg, iv by LC-MS/MS analysis. Particulars: in vivo. The format is ADME, organism-based. Put shortly: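 BALB-C mice dosed IV in 10% NMP/50% PEG300/40% saline or PO in 10% NMP/90% PEG300. Plasma sampled at 6 (IV) or 8 (PO) time points and quantified by LC/MS/MS. Parameters come from a bicompartmental model fit; values are means of 3 independent samples. Plasma levels were compared with AKT-P EC50 from U2OS cells converted to ng/ml.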

The nature of series [11]: AUC (infinity) in BALB-C mouse at 5 mg/kg, iv by LC-MS/MS analysis. The format is ADME, organism-based. Details: dose 5 mg/kg, time infinity, route intravenous. To be noted: in vivo. The essentials: as §3
For the next series, the system named is Mus musculus. Nature of the series: Clearance in BALB-C mouse at 5 mg/kg, iv by LC-MS/MS analysis relative to hepatic blood flow. The format is ADME, organism-based. To be noted: in vivo.
The target of a further series is PI3K p110 beta/p85 alpha (Homo sapiens, UniProt P42338). Nature of the series: Inhibition of p110beta/85alpha (unknown origin) using PIP2 as substrate by HTRF assay. The format is protein-complex assay. Particulars: read-out: Ki(app). On the technique in general: Time-resolved FRET reads energy transfer from a long-lived donor to a nearby acceptor.
For series [12], the target named is Serine/threonine-protein kinase mTOR (Homo sapiens, UniProt P42345). Nature of the series: Inhibition of recombinant human GST-tagged mTOR catalytic domain (1360 to 2549 residues) expressed in baculovirus expression system by AlexaFluor647-labeled kinase tracer 314 based LanthaScreen assay.

Chain of Focal adhesion kinase 1 (Homo sapiens) (Q05397 2-1052 limits assumed): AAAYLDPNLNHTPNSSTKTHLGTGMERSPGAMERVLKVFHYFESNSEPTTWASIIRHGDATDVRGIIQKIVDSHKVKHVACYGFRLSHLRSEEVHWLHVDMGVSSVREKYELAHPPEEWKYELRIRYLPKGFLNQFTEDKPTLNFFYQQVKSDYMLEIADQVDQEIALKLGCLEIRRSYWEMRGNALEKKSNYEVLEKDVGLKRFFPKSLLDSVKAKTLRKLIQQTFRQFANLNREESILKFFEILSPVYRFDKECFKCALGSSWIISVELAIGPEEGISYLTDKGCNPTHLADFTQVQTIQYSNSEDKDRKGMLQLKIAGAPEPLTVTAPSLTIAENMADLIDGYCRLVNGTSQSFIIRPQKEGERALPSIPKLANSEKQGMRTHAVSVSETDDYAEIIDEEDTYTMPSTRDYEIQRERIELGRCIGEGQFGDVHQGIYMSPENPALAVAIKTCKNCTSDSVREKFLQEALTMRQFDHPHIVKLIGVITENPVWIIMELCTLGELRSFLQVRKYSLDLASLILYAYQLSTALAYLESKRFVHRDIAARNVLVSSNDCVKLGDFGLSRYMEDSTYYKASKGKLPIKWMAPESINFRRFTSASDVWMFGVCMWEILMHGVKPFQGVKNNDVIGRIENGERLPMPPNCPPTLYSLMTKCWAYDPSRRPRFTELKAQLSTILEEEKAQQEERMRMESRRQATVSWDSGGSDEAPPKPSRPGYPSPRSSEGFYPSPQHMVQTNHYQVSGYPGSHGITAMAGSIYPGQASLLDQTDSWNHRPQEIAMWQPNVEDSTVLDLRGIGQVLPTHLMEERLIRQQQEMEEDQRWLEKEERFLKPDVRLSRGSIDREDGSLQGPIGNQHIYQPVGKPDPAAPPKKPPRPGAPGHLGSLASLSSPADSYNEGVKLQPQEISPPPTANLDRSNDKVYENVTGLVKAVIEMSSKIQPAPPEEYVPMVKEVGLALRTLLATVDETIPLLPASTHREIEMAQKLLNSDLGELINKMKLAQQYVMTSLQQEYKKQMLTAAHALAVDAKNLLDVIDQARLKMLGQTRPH
Chain of Voltage-gated inwardly rectifying potassium channel KCNH2 (Q12809 whole entry): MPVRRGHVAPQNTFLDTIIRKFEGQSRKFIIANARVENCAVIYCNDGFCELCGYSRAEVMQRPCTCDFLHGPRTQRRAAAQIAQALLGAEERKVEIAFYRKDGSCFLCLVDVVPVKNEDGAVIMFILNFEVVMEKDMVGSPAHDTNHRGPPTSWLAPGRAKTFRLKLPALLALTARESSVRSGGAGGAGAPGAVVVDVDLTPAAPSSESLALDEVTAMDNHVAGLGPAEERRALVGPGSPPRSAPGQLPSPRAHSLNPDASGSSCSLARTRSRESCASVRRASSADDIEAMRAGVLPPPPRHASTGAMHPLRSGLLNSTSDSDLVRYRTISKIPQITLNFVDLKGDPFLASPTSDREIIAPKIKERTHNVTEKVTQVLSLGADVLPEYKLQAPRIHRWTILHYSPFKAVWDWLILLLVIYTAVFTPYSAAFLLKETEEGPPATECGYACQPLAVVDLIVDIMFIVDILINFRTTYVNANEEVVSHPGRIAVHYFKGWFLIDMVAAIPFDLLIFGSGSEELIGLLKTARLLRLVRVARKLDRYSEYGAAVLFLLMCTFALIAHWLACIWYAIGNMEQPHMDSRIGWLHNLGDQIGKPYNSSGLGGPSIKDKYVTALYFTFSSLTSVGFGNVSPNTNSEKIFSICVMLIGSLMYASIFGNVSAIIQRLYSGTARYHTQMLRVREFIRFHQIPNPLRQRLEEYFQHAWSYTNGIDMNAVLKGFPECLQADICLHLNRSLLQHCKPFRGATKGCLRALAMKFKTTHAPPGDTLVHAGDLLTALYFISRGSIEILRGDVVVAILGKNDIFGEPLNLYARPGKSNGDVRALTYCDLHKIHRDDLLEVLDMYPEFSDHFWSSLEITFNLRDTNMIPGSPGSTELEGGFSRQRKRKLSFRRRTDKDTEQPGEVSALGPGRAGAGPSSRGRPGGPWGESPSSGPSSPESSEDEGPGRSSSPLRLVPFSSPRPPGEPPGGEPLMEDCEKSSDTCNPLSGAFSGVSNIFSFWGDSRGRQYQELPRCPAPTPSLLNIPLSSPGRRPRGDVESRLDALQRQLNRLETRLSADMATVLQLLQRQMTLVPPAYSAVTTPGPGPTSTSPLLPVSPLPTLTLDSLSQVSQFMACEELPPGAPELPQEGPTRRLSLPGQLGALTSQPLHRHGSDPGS
Chain of Mast/stem cell growth factor receptor Kit (Homo sapiens) (P10721 whole entry, the tested form may be a part): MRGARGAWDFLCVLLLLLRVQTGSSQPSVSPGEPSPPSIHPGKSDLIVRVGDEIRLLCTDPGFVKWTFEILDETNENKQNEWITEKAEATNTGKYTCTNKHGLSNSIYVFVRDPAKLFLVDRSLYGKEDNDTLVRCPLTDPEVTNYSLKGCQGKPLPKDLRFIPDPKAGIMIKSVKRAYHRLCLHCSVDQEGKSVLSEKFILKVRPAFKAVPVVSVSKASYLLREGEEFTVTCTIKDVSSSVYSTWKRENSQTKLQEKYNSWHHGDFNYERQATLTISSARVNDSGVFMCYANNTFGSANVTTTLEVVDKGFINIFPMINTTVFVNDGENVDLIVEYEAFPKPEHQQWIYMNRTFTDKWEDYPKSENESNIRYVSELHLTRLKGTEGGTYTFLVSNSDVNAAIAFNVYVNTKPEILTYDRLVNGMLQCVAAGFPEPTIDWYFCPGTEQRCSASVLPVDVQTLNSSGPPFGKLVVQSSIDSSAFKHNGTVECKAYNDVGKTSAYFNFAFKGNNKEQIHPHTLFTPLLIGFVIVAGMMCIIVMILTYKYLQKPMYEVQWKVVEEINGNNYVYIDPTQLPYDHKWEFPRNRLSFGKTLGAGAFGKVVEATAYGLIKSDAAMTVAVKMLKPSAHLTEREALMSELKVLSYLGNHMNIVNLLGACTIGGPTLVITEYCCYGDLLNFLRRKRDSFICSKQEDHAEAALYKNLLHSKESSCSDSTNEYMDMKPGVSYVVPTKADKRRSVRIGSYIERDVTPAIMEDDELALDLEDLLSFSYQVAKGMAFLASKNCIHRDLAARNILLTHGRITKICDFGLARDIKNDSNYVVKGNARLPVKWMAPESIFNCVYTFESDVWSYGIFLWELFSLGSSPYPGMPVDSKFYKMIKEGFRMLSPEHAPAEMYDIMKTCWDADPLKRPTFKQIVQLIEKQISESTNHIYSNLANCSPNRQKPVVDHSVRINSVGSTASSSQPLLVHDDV
Chain of CYP3A4 (P08684 whole entry): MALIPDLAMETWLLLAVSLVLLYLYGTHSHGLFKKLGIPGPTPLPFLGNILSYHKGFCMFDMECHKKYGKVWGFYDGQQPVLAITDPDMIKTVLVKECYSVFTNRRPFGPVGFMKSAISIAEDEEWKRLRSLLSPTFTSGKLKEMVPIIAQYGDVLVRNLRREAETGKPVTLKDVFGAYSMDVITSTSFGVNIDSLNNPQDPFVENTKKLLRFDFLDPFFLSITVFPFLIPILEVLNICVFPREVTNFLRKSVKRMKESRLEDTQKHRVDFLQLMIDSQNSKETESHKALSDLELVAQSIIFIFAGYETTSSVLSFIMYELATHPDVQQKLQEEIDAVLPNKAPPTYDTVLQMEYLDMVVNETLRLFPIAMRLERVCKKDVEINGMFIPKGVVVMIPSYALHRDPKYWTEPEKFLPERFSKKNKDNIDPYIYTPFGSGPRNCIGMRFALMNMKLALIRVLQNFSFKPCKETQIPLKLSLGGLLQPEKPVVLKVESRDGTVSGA
Chain of Serine/threonine-protein kinase PAK 1 (Homo sapiens) (Q13153 whole entry, the tested form may be a part): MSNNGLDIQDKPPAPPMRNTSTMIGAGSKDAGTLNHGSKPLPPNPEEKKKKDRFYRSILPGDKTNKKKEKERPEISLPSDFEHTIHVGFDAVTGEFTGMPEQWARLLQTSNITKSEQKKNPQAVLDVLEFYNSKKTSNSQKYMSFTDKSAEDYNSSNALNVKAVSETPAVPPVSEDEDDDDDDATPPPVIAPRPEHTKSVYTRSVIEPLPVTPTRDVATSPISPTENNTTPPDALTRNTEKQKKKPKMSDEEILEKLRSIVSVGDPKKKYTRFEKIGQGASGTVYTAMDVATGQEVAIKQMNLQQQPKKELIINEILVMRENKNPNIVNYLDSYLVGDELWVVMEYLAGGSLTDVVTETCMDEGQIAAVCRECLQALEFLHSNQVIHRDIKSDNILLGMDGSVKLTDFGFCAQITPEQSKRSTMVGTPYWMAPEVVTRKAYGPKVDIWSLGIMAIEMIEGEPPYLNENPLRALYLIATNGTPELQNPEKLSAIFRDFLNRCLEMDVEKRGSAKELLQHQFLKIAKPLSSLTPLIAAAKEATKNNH

As usually defined, the inhibition is the drop in the measured response relative to a control, in per cent. In general, IC50 refers to the concentration that inhibits the measured activity by half. One may read the half-life as the time in which the quantity being followed falls by half. A higher half-life goes with slow decline. As usually defined, the Vd is a proportionality between amount in the body and measured concentration, not a real space. Read a low Vd as little distribution into tissue. The term AUC(0-inf) denotes total exposure, with the tail of the curve extrapolated. Take `CS(=O)(=O)N1CCN(Cc2nc3c(N4CCOCC4)nc(-c4cnc(N)nc4)cn3n2)CC1`: the inhibition in [1], in series [2], in series [3], in [4], in series [5] and in series [6] was < 25% throughout. For the same compound, the remaining at 0.5 h, 0.5 µM in series [7] was found to be 100%. Further, on CYP3A4, the inhibition at 10 µM is < 25%. The half-maximal inhibitory concentration (IC50) in [8] was > 30 µM. Also, in series [9], the half-life is 0.26 h. For the same compound, in [10], the Vd came out at 2 L/kg. The same compound yielded an AUC(0-inf) in series [11] of 2660 ng·h/mL. The CL with Mus musculus is given as < 50%.

As for `CS(=O)(=O)N1CCN(Cc2nc3c(N4CCOCC4)nc(-c4cnc(N)nc4)c(Cl)n3n2)CC1`, on PI3K p110 beta/p85 alpha, the Ki stood at 0.285 µM. Further, the values for the IC50 in [12] and in [8] were 8.17 µM and > 30 µM, respectively. Moreover, the inhibition in series [1], in series [2], in series [3], in series [4], in series [5] and in series [6] was < 25% in each case. The remaining at 0.5 h, 0.5 µM in series [7] turned out to be 96%. The inhibition at 10 µM at CYP3A4 is < 25%. The compound also showed a half-life in series [9] of 1.81 h. This compound showed a volume of distribution (Vd) in series [10] of 1.61 L/kg. The same compound showed an AUC(0-inf) in series [11] of 7730 ng·h/mL. Also, the CL with Mus musculus is < 50%.

In the case of `CS(=O)(=O)N1CCN(Cc2cc3c(N4CCOCC4)nc(-c4cnc(N)nc4)cn3n2)CC1`, the Ki on PI3K p110 beta/p85 alpha was 0.0492 µM. Besides, the IC50 in series [12] is 1.7 µM; in [8], > 30 µM. Besides, the inhibition in series [1], in [2], in [3], in series [4], in series [5] and in series [6] was < 25% throughout. Further, the remaining at 0.5 h, 0.5 µM in series [7] turned out to be 100%. In addition, the inhibition at 10 µM against CYP3A4 was < 25%.

Turning to `CS(=O)(=O)N1CCN(Cc2cn3nc(-c4cnc(N)nc4)nc(N4CCOCC4)c3n2)CC1`, the Ki on PI3K p110 beta/p85 alpha was 0.388 µM. For the same compound, the inhibition in series [1], in series [2], in series [3], in series [4], in series [5] and in series [6] was < 25% in each case. Also, the remaining at 0.5 h, 0.5 µM in [7] stood at 100%. Besides, the inhibition at 10 µM against CYP3A4 was < 25%. The IC50 in [8] was > 30 µM.
